What was measured:
Assay in all cases: Z'-Lyte kinase assay
Type in all cases: biochemical
Conditions in all cases: two replicates
[1] = target: T1, Aurora-related kinase 1 (ARK1) (Homo sapiens, UniProt O14965)
T1 sequence (O14965 1-403): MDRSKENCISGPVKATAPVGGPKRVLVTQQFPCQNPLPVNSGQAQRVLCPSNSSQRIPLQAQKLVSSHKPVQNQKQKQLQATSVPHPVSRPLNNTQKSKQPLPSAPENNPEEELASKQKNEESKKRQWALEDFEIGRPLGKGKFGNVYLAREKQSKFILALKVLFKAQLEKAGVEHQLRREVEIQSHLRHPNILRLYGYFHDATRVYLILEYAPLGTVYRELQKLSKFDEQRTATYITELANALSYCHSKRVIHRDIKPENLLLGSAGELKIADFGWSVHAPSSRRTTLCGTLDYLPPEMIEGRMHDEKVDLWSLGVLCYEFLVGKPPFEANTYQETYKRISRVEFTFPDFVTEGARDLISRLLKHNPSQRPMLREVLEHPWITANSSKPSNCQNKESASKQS
How it was run: (§1)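 Outsourced commercial profiling of the test compound against a panel of 38 non-JAK kinases, all screened with Z'-Lyte technology at a single concentration. Assay conditions and data analysis were specific to each kinase and set by the service provider. Every test was run in duplicate, and percent inhibition is reported separately for each replicate.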

[2] = target: Mitogen-activated protein kinase kinase kinase kinase 4 (MAP4K4/HGK) (Homo sapiens, UniProt O95819)
Mitogen-activated protein kinase kinase kinase kinase 4 (MAP4K4/HGK), sequence (O95819 2-1239): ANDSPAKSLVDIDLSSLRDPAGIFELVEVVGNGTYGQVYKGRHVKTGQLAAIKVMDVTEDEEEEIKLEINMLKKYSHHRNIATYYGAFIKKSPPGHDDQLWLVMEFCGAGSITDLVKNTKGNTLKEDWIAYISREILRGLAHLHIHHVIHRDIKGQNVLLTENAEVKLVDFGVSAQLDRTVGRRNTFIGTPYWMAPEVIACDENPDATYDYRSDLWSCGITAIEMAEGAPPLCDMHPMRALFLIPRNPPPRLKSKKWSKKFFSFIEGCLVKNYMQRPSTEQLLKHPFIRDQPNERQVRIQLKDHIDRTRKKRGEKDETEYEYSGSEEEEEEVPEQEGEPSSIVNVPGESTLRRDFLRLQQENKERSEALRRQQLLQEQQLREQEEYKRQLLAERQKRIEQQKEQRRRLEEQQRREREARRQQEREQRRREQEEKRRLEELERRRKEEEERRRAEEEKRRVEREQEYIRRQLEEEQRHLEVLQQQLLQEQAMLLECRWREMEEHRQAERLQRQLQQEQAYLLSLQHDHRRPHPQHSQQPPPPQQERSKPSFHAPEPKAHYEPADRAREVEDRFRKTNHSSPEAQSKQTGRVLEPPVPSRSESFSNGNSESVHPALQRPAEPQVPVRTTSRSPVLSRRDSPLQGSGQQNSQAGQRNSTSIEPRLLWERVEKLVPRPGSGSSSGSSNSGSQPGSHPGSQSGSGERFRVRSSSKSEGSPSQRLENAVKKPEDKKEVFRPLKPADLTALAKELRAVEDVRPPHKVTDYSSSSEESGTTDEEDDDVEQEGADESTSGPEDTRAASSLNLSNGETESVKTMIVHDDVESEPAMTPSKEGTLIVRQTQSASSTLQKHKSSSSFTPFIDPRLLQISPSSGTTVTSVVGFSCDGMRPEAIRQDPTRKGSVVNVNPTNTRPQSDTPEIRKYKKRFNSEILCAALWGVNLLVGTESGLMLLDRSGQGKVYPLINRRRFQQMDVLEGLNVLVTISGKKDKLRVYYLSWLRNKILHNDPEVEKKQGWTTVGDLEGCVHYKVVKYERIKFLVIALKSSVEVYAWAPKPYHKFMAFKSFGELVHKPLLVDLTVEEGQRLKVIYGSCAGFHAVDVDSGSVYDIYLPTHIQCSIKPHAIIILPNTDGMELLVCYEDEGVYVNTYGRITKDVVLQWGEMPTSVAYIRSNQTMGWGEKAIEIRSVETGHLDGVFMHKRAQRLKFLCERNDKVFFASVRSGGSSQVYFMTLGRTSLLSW
How it was run: as §1

[3] = target: High affinity nerve growth factor receptor (TRK-A) (Homo sapiens, UniProt P04629)
High affinity nerve growth factor receptor (TRK-A), sequence (P04629 33-796): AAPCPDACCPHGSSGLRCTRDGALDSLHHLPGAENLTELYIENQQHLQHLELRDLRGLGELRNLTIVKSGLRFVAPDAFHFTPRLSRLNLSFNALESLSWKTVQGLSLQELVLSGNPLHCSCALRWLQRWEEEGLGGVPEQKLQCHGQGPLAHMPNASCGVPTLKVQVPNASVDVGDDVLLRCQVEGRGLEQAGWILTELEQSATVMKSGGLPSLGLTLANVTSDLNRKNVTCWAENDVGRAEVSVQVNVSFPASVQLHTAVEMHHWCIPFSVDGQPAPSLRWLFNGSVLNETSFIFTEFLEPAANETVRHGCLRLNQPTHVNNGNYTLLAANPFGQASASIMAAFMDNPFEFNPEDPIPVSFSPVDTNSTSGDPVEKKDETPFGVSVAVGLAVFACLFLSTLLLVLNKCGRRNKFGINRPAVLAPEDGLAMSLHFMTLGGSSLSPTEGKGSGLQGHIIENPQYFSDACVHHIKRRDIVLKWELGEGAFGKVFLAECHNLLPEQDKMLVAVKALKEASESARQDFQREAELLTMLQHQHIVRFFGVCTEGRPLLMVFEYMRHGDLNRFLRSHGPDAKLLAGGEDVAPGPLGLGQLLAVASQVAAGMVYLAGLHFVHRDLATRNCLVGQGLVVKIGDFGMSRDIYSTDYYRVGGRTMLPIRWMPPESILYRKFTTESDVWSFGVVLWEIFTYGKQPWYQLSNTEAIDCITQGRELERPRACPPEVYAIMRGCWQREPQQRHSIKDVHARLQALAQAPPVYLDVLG
How it was run: as §1

[4] = target: p160ROCK protein kinase (Homo sapiens, UniProt Q13464)
p160ROCK protein kinase, sequence (Q13464 2-1354): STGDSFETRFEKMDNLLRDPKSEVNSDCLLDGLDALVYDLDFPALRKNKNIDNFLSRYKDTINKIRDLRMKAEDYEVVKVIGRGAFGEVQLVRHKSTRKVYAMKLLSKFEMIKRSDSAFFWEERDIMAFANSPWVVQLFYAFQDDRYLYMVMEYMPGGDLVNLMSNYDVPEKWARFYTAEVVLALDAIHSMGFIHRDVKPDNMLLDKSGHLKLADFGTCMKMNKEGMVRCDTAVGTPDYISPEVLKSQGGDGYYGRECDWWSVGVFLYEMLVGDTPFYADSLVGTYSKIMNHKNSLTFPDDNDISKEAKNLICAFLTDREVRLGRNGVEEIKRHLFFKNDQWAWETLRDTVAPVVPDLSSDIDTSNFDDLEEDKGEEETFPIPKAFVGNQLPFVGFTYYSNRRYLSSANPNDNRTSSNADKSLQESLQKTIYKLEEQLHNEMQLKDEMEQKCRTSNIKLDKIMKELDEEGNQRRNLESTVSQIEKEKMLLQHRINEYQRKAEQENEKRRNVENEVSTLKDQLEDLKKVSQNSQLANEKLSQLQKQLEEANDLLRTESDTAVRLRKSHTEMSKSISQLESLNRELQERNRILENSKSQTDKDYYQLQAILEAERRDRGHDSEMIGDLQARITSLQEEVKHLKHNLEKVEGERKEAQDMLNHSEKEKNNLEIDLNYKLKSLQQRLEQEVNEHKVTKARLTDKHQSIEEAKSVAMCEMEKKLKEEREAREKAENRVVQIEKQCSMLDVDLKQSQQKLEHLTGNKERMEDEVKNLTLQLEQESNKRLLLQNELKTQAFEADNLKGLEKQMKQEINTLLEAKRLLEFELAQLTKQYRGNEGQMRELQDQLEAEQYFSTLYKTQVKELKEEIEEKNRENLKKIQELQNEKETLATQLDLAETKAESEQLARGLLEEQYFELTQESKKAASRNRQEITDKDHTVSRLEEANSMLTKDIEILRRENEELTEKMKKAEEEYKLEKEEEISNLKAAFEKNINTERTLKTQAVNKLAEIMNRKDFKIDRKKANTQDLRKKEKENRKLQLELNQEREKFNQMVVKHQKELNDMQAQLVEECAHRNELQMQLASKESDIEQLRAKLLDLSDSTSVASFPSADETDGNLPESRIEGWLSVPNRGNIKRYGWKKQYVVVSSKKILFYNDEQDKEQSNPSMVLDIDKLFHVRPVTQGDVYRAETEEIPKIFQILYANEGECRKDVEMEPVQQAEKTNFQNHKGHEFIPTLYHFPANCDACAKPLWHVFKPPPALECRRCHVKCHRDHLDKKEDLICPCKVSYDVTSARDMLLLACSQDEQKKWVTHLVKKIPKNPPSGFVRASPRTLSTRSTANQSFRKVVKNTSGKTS
How it was run: as §1

[5] = target: Vascular endothelial growth factor receptor 2 (VEGFR-2/FLK1) (Homo sapiens, UniProt P35968)
Vascular endothelial growth factor receptor 2 (VEGFR-2/FLK1), sequence (P35968 20-1356): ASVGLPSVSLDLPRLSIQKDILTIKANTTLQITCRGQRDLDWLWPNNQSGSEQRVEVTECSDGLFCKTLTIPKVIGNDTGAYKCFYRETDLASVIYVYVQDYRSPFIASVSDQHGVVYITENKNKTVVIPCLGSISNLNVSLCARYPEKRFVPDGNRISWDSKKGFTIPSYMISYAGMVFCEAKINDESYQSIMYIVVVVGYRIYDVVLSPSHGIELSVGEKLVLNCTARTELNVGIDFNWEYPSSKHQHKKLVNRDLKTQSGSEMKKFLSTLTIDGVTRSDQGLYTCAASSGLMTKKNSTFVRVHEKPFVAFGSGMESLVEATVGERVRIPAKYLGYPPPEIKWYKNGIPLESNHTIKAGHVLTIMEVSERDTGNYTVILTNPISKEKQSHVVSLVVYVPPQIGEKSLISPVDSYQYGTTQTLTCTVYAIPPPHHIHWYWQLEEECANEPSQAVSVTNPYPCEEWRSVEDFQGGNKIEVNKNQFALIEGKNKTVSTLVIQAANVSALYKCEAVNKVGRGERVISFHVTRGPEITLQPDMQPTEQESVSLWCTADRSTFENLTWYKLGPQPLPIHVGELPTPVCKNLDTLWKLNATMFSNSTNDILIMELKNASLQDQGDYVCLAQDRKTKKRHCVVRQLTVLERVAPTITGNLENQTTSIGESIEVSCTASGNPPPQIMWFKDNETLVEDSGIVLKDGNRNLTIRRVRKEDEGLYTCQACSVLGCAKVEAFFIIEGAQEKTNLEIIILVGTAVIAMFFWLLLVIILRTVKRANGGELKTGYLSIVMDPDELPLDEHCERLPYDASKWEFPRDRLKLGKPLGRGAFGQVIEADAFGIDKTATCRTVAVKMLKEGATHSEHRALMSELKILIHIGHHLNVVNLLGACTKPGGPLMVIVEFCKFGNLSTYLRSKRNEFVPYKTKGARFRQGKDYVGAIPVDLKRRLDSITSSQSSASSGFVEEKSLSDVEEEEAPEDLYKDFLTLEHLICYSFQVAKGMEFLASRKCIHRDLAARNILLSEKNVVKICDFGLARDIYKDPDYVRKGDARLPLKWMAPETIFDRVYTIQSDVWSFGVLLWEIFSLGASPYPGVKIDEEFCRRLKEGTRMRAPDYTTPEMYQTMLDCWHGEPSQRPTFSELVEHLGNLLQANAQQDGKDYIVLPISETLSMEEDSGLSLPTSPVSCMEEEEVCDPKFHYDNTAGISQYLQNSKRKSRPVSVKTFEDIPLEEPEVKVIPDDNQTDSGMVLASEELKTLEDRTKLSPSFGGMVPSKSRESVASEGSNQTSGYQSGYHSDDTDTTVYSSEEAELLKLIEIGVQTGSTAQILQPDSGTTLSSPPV
How it was run: as §1

- Percent inhibition at 1000 nM oclacitinib (1st replicate) [1]: 40; 40%
- Percent inhibition at 1000 nM oclacitinib (1st replicate) [2]: 42; 34%
- Percent inhibition at 1000 nM oclacitinib (1st replicate) [3]: 32; 31%
- Percent inhibition at 1000 nM oclacitinib (1st replicate) [4]: 34; 32%
- Percent inhibition at 1000 nM oclacitinib (1st replicate) [5]: 41; 37%
SMILES: CNS(=O)(=O)C[C@H]1CC[C@H](N(C)c2ncnc3[nH]ccc23)CC1 [oclacitinib]

— PMC4265276 (Journal of Veterinary Pharmacology and Therapeutics, 2014)
